Data reported in ChEMBL document CHEMBL1146655, “Novel thrombin inhibitors incorporating weakly basic heterobicyclic P1-arginine mimetics: optimization via modification of P1 and P3 moieties” (Bioorg Med Chem Lett, 2004).

Key:
[1] = Concentration required to double the thrombin time in human plasma; format: functional
[2] = Dissociation constant was evaluated; format: physicochemical
Prothrombin = Prothrombin (Homo sapiens, UniProt P00734); experiment: In vitro inhibition of human thrombin.
[3] = Selectivity for inhibition of thrombin over trypsin.
Summary of the method: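 Ratio Ki(trypsin)/Ki(thrombin). Both Ki values came from chromogenic-substrate amidolytic assays, each derived by Cheng–Prusoff from IC50 or from velocity equations with and without inhibitor using the relevant Km.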

Coagulation factor X = Coagulation factor X (Homo sapiens, UniProt P00742); experiment: In vitro inhibition of Coagulation factor Xa.
Coagulation factor X, sequence (P00742 41-179 limits assumed): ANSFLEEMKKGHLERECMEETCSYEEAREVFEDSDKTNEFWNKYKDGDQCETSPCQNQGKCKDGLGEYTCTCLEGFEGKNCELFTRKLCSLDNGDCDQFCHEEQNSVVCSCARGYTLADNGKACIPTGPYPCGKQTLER
Coagulation factor X, sequence (P00742 235-488 limits assumed): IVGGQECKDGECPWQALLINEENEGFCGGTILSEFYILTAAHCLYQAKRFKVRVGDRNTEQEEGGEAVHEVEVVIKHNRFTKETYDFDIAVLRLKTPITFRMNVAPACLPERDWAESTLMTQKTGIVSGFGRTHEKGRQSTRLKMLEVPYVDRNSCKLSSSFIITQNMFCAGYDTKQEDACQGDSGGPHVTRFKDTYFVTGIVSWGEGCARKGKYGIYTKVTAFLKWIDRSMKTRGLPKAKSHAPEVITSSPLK
Summary of the method: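 Amidolytic assay with a chromogenic substrate for factor Xa. Ki was derived by the Cheng–Prusoff relation from IC50 values, or from velocity equations with and without inhibitor using the substrate Km.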

Serine protease 1 = target: T1, Serine protease 1 (Bos taurus, UniProt P00760); experiment: In vitro inhibition of bovine trypsin.
T1 sequence (P00760 whole entry): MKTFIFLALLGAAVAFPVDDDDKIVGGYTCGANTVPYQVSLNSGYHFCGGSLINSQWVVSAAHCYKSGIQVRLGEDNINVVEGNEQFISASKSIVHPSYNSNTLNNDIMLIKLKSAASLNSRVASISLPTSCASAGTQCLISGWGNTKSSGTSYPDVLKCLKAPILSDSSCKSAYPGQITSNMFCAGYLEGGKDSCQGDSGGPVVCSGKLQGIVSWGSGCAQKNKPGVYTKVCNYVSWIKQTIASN
Summary of the method: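 Amidolytic assay of thrombin, trypsin and factor Xa activity with chromogenic substrates. Ki was derived by the Cheng–Prusoff relation from IC50, or from reaction velocity equations with and without inhibitor using the substrate Km. Thrombin-over-trypsin selectivity was taken as the ratio Ki(trypsin)/Ki(thrombin).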

[4] = Concentration required to double the prothrombin time in human plasma; format: functional
[5] = Concentration required to double the activated partial thromboplastin time in human plasma; format: functional

Row | pKa [2] | Ki (Prothrombin) | Selectivity [3] | Ki (Coagulation factor X) | Ki (Serine protease 1) | SMILES | TT [1] | PT [4] | 2x APTT [5]
1 | 4 | 0.149 µM | 1720 | 314 µM | 258 µM | Cc1ccc(NS(=O)(=O)Cc2ccc(F)cc2)c(=O)n1CC(=O)NCC1CCc2n[nH]cc2C1 (stereo not given) | 3.9 µM | 34 µM | 15.8 µM
2 | 4 | 0.102 µM | > 2900 | 228 µM | > 300 µM | Cc1ccc(CS(=O)(=O)Nc2ccc(C)n(CC(=O)NCC3CCc4n[nH]cc4C3)c2=O)cc1 (stereo not given) | 3.4 µM | 26.8 µM | 18.8 µM
3 | 6.1 | 0.071 µM | 3700 | 225 µM | 263 µM | Cc1ccc(NS(=O)(=O)Cc2ccccc2)c(=O)n1CC(=O)N[C@@H]1CCc2nc(N)sc2C1 |  |  | 9.52 µM
4 | 4 | 0.562 µM | 757 | 252 µM | 425 µM | Cc1ccc(NS(=O)(=O)Cc2cccc(C(F)(F)F)c2)c(=O)n1CC(=O)NCC1CCc2n[nH]cc2C1 (stereo not given) | 36.6 µM | 293 µM | 447 µM
5 | 6.5 | 3.8 µM |  |  |  | CCCS(=O)(=O)Nc1ccc(C)n(CC(=O)NCC2CCc3nc(N)sc3C2)c1=O (stereo not given) |  |  | 
6 | 6.1 | 2.3 µM | 28 | 200 µM | 64.3 µM | CCCS(=O)(=O)Nc1ccc(C)n(CC(=O)NC2CCc3nc(N)sc3C2)c1=O (stereo not given) |  |  | 
7 | 6.1 |  | > 300 | 81 µM | > 200 µM | Cc1ccc(NS(=O)(=O)Cc2cccc(C(F)(F)F)c2)c(=O)n1CC(=O)NC1CCc2nc(N)sc2C1 (stereo not given) | 125 µM | 435 µM | 428 µM
8 | 6.1 | 0.1 µM | 2460 | 80 µM | 246 µM | Cc1ccc(CS(=O)(=O)Nc2ccc(C)n(CC(=O)NC3CCc4nc(N)sc4C3)c2=O)cc1 (stereo not given) | 12 µM | 56 µM | 31.3 µM
9 | 6.1 | 0.077 µM | > 9090 | > 500 µM | > 700 µM | Cc1ccc(NS(=O)(=O)Cc2ccc(F)cc2)c(=O)n1CC(=O)N[C@@H]1CCc2nc(N)sc2C1 |  |  | 20.1 µM
10 | 3.17 | 0.042 µM | 65 | > 200 µM | 2.71 µM | Cc1ccc(NS(=O)(=O)Cc2ccccc2)c(=O)n1CC(=O)NC1CCc2c(sc(=N)n2N)C1 (stereo not given) |  |  | 2.4 µM
11 | 6.1 | 0.1 µM | > 8000 | > 300 µM | > 800 µM | Cc1ccc(NS(=O)(=O)Cc2ccc(F)cc2)c(=O)n1CC(=O)NC1CCc2nc(N)sc2C1 (stereo not given) | 5.1 µM | 57.7 µM | 28.7 µM
12 | 6.1 |  | > 123 | 176 µM | > 700 µM | Cc1ccc(NS(=O)(=O)Cc2ccc(F)cc2)c(=O)n1CC(=O)N[C@H]1CCc2nc(N)sc2C1 |  |  | 
13 | 6.1 | 1.16 µM | 253 | 371 µM |  | Cc1ccc(NS(=O)(=O)Cc2ccccc2)c(=O)n1CC(=O)N[C@H]1CCc2nc(N)sc2C1 |  |  | 
14 | 3.17 | 0.022 µM | 201 | 131 µM | 8.06 µM | Cc1ccc(NS(=O)(=O)Cc2ccc(F)cc2)c(=O)n1CC(=O)NC1CCc2c(sc(=N)n2N)C1 (stereo not given) |  |  | 22.6 µM
15 | 6.1 | 0.157 µM |  | 69 µM | 1920 µM | Cc1ccc(NS(=O)(=O)Cc2ccc(F)cc2Cl)c(=O)n1CC(=O)NC1CCc2nc(N)sc2C1 (stereo not given) | 93.8 µM |  | 94 µM
16 | 6.1 | 1.34 µM | 38 | 179 µM |  | CCCCS(=O)(=O)Nc1ccc(C)n(CC(=O)NC2CCc3nc(N)sc3C2)c1=O (stereo not given) |  |  | 
17 |  | 0.12 µM | 2170 | 92 µM |  | Cc1ccc(NS(=O)(=O)Cc2ccccc2)c(=O)n1CC(=O)NC1CCc2nc(N)sc2C1 (stereo not given) | 6.6 µM | 41.4 µM | 36.5 µM
18 | 4 | 0.157 µM | > 1910 | 75 µM | > 300 µM | Cc1ccc(NS(=O)(=O)Cc2ccc(F)cc2Cl)c(=O)n1CC(=O)NCC1CCc2n[nH]cc2C1 (stereo not given) | 10.8 µM | 120 µM | 50 µM
19 |  |  | > 2940 |  | > 500 µM | Cc1ccc(NS(=O)(=O)Cc2ccccc2)c(=O)n1CC(=O)NCC1CCc2n[nH]cc2C1 (stereo not given) | 5.2 µM | 30.6 µM | 20.5 µM
